Results reported in ChEMBL document CHEMBL1142330, “Omega-(2-Naphthyloxy) amino alkanes as a novel class of anti-hyperglycemic and lipid lowering agents” (Bioorg Med Chem, 2008).

Experiments:
[1] = biological target: T1, Peroxisome proliferator-activated receptor delta (Homo sapiens) (UniProt Q03181); assay: Inhibition of PPARdelta at 3 uM
T1 sequence (whole entry): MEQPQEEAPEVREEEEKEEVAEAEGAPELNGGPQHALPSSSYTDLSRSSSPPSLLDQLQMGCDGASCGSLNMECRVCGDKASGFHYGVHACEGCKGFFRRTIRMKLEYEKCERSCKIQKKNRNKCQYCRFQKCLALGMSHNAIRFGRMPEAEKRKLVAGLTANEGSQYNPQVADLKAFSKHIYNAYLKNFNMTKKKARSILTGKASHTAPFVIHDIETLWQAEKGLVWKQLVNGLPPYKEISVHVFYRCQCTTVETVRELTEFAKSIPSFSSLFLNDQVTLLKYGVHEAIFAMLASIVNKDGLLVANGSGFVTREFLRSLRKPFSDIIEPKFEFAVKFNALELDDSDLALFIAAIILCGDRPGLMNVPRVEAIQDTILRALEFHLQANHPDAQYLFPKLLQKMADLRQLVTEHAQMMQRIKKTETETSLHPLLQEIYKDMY

Rattus norvegicus [2] = assay: Antidiabetic activity in glucose loaded albino Sprague-Dawley rat model assessed as decrease in blood glucose level at 100 mg/kg, po; format: functional
Outline: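 Rats in groups of five were bled at baseline, then gavaged with test sample at 100 mg/kg. A glucose load of 2 g/kg was given 30 min later. Blood was collected at 30, 60, 90 and 120 min.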

Rattus norvegicus [3] = assay: Inhibition of cholesterol level in triton treated Charles Foster rat at 100 mg/kg, po; format: functional
Outline: (§1)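 Male Charles Foster rats (200–225 g) were used, six per group. They received Triton WR-1339 200 mg/kg i.p. together with oral compound at 100 mg/kg in 2% aqueous gum acacia, over 18 h; vehicle controls were included. Rats were then fasted overnight and bled retro-orbitally. Serum total cholesterol, phospholipids and triglyceride were assayed.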

Rattus norvegicus [4] = assay: Antidiabetic activity in sucrose loaded albino Sprague-Dawley rat model assessed as decrease in blood glucose level at 100 mg/kg, po; format: functional
Outline: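 Male Sprague–Dawley rats were fasted overnight and used in groups of five. Baseline blood was taken, then test sample was gavaged at 100 mg/kg. A sucrose load of […] followed 30 min later.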

Rattus norvegicus [5] = assay: Inhibition of triglyceride level in triton treated Charles Foster rat at 100 mg/kg, po; format: functional; outline: as §1
[6] = biological target: T2, Peroxisome proliferator-activated receptor alpha (Homo sapiens) (UniProt Q07869); assay: Inhibition of PPARalpha at 50 uM
T2 sequence (whole entry): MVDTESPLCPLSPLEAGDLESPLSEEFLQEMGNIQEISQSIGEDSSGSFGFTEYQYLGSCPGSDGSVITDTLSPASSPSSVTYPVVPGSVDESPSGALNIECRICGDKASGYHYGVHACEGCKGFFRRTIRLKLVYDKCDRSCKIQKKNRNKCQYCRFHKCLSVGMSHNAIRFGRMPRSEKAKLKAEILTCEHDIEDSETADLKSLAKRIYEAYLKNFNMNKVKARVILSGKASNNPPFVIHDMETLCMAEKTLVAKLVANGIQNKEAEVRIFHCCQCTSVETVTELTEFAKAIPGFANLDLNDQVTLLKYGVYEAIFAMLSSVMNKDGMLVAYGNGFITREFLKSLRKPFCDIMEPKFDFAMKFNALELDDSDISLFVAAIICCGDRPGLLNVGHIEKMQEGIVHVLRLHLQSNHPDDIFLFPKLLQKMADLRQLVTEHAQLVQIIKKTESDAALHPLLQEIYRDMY

Rattus norvegicus [7] = assay: Inhibition of phospholipids level in triton treated Charles Foster rat at 100 mg/kg, po; format: functional; outline: as §1
Rattus norvegicus [8] = assay: Antidiabetic activity in streptozotocin-induced diabetic albino Sprague-Dawley rat model assessed as decrease in blood glucose level at 100 mg/kg, po; format: functional
Outline: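 Overnight-fasted rats received streptozotocin 60 mg/kg i.p. in 100 mM citrate buffer, pH 4.5. After 48 h, animals with glucometer glucose of 200–400 mg/dl were grouped (n=6). Sample in 1% gum acacia was given orally at 100 mg/kg; controls received vehicle.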

Syrian golden hamster [9] = assay: Inhibition of glucose level in Syrian golden hamster at 300 umol/kg after 10 days; format: functional; conditions: Mesocricetus auratus, 240 h
Syrian golden hamster [10] = assay: Inhibition of glycerol level in Syrian golden hamster at 300 umol/kg after 10 days; format: functional; conditions: Mesocricetus auratus, 240 h
Syrian golden hamster [11] = assay: Inhibition of cholesterol level in Syrian golden hamster at 300 umol/kg after 10 days; format: functional; conditions: Mesocricetus auratus, 240 h
[12] = biological target: T3, Peroxisome proliferator-activated receptor gamma (Homo sapiens, UniProt P37231); assay: Binding affinity at PPARgamma
T3 sequence (P37231 whole entry): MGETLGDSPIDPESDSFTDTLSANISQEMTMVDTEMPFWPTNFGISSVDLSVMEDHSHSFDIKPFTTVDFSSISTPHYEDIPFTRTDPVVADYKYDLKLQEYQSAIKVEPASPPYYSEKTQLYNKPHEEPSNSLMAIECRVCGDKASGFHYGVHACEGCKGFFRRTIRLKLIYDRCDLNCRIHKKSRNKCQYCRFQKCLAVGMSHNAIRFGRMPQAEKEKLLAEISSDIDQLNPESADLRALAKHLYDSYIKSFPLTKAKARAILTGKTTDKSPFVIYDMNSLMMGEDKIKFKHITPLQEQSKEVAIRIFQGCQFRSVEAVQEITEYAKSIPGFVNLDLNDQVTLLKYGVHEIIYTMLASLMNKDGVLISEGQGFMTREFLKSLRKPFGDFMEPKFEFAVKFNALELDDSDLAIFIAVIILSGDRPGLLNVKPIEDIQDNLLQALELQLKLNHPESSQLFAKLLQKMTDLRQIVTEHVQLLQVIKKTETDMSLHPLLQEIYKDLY

Syrian golden hamster [13] = assay: Inhibition of free fatty acids level in Syrian golden hamster at 300 umol/kg after 10 days; format: functional; conditions: Mesocricetus auratus, 240 h
Mus musculus [14] = assay: Antidiabetic activity in db/db mouse at 100 mg/kg after 5 hrs on day 3; format: functional
Syrian golden hamster [15] = assay: Inhibition of triglyceride level in Syrian golden hamster at 300 umol/kg after 10 days; format: functional; conditions: Mesocricetus auratus, 240 h
Syrian golden hamster [16] = assay: Inhibition of HDL level in Syrian golden hamster at 300 umol/kg after 10 days; format: functional; conditions: Mesocricetus auratus, 240 h
Mus musculus [17] = assay: Antidiabetic activity in db/db mouse at 100 mg/kg after 24 hrs on day 3; format: functional
Rattus norvegicus [18] = assay: Antidiabetic activity in sucrose challenged streptozotocin-induced diabetic albino Sprague-Dawley rat model assessed as decrease in blood glucose level at 100 mg/kg, po; format: functional
Outline: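 Diabetes was induced in overnight-fasted rats with streptozotocin 60 mg/kg i.p. in 100 mM citrate buffer, pH 4.5. Rats with glucose of 150–250 mg/dl at 48 h were selected. A sucrose load of 2.5 g/kg was given 30 min after oral dosing. Glucose was measured at 30–300 min and 24 h. Food was withheld, water allowed.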

Row | Structure (SMILES) | inhibition [1] [%] | inhibition in vivo at 100 mg/kg (Rattus norvegicus [2]) [%] | inhibition in vivo at 100 mg/kg (Rattus norvegicus [3]) [%] | inhibition in vivo at 100 mg/kg (Rattus norvegicus [4]) [%] | inhibition in vivo at 100 mg/kg (Rattus norvegicus [5]) [%] | inhibition [6] [%] | inhibition in vivo at 100 mg/kg (Rattus norvegicus [7]) [%] | inhibition in vivo at 100 mg/kg (Rattus norvegicus [8]) [%] | inhibition in vivo at 300 µmol/kg (Syrian golden hamster [9]) [%] | inhibition in vivo at 300 µmol/kg (Syrian golden hamster [10]) [%] | inhibition in vivo at 300 µmol/kg (Syrian golden hamster [11]) [%] | EC50 [12] [µM] | inhibition in vivo at 300 µmol/kg (Syrian golden hamster [13]) [%] | inhibition in vivo at 100 mg/kg (Mus musculus [14]) [%] | inhibition in vivo at 300 µmol/kg (Syrian golden hamster [15]) [%] | inhibition in vivo at 300 µmol/kg (Syrian golden hamster [16]) [%] | inhibition in vivo at 100 mg/kg (Mus musculus [17]) [%] | inhibition in vivo at 100 mg/kg (Rattus norvegicus [18]) [%]
1 | CCCN(CCCOc1ccc2ccccc2c1)c1ccc(OC)cc1 | 9.6 | 11.6 | 14 | 37.2 | 12 | 10.9 | 27 | – | – | – | – | – | – | – | – | – | – | –
2 | CCN(CCCOc1ccc2ccccc2c1)c1ccc(OC)cc1 | 17.3 | 6.88 | – | 13.5 | – | 20.3 | – | – | – | – | – | – | – | – | – | – | – | –
3 | CCO[C@@H](Cc1ccc(OCCc2ccc(OS(C)(=O)=O)cc2)cc1)C(=O)O | – | – | – | – | – | 55.5 | – | – | – | – | – | – | – | – | – | – | – | –
4 | c1ccc(CNCCCCOc2ccc3ccccc3c2)cc1 | 22.4 | 8.89 | 10.1 | 16 | 5 | 21.3 | 18 | – | – | – | – | – | – | – | – | – | – | –
5 | COc1ccc(Cl)cc1C(=O)NCCc1ccc(S(=O)(=O)NC(=O)NC2CCCCC2)cc1 [GLYBURIDE] | – | – | – | 33.9 | – | – | – | 32.8 | – | – | – | – | – | – | – | – | – | –
6 | C/C=C1\C(=O)C[C@H]2[C@@H]3CCC4=CC(=O)CC[C@]4(C)[C@H]3CC[C@]12C [GUGGULSTERONE] | – | – | 34 | – | 30 | – | 33 | – | – | – | – | – | – | – | – | – | – | –
7 | CCOC(=O)CN(CCCOc1ccc2ccccc2c1)c1ccc(OC)cc1 | 29.6 | 25.9 | 21.2 | 45.4 | 15 | 33.5 | 26 | 6.9 | 34 | 7.3 | 22 | 4.8 | 48 | 12 | 68 | 16 | 15.4 | 5.6
8 | COc1ccc(NCCCCOc2ccc3ccccc3c2)cc1 | 16.3 | 3.89 | 24 | 5.09 | 22 | 18.3 | 36 | – | – | – | – | – | – | – | – | – | – | –
9 | COc1ccc(NCCOc2ccc3ccccc3c2)cc1 | 24.6 | 10.6 | – | 19.4 | – | 22.2 | – | – | – | – | – | – | – | – | – | – | – | –
10 | COc1ccc(N(CCCOc2ccc3ccccc3c2)CC(=O)O)cc1 | 20.2 | 15.5 | 23.8 | 21.5 | 13 | 25.4 | 16.9 | – | 22 | 23 | 21 | – | – | – | 44 | 11 | – | –
